The campaign covered roughly 220,000 compounds. About 630 (0.29%) were called active. For the sample, actives were picked, then their nearest neighbours and some compounds at random. Unmarked numbers belong to inactive results.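 How the source made its calls: active means activation above its plate's cutoff, the mean activation of the plate's test wells plus 3 SD (cut at about 12% in these data); inactive means the rest.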
What follows are molecules tested against Mucolipin-3 (Homo sapiens) (UniProt Q8TDD5) (assay: human TRPML3 channel agonists, primary screen, cell-based, HEK293 TRPML3-YFP, Fluo-8 calcium fluorescence, 3 µM (AID 1448;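 further: 0% = DMSO only wells and 100% = carbachol wells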)). Settings: at 3 µM, hits give high values, 100% = the carbachol control signal.
Sequence of Mucolipin-3 (Homo sapiens) (Q8TDD5 whole entry, looked up): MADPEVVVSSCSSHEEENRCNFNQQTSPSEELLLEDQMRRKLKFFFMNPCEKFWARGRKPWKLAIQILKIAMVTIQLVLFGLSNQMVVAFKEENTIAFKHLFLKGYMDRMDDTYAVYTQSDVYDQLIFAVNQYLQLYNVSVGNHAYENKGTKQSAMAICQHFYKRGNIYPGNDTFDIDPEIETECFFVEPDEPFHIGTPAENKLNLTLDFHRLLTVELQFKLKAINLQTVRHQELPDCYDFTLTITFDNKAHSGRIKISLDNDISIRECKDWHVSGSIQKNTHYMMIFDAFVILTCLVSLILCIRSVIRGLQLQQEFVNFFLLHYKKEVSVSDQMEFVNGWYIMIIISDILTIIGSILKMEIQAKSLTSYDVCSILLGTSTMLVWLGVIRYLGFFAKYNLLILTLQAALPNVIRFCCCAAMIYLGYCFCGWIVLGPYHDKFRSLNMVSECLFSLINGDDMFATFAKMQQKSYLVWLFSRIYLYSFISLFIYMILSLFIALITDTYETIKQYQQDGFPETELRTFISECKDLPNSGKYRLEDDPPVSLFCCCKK
How it was run: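 Test system: HEK293 cells stably carrying human TRPML3-YFP; Doses: single dose, 3 µM final nominal compound, 0.3% DMSO final; Schedule: dye loading 1 h 37 °C then 30 min ambient, 125 s read; Technique: Fluo-8 calcium fluorescence; Benchmarks: high control carbachol 87 µM, low control DMSO.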
Work on CCn1c(Cc2ccccc2)nnc1SCC(=O)Nc1ccccc1 yielded an activation of -0.27%. With Cc1cc2c(cc1C)N(C(=O)CN1C(=O)c3ccccc3C1=O)C(C)(C)c1ssc(=S)c1-2 the activation was 81.4% (active). In the case of Cc1sc2ncnc(Sc3nc4ccccc4s3)c2c1C, the activation is reported as 0.98%. With CCCCC(=O)NNC(=S)NC(=O)C(c1ccccc1)c1ccccc1 the activation was 74.5% (active). For COc1cccc2c(=O)n(CC(=O)N3CCCCCC3)ccc12, the activation was 0.82%. Work on CC(C)CN(CC(C)C)CC(O)CN(c1ccccc1)S(=O)(=O)c1ccccc1[N+](=O)[O-] (configuration not stated) yielded an activation of -1.13%. Molecule O=C(CCc1ccccc1)Nc1ncc([N+](=O)[O-])s1 has an activation of 8.03%. CCC(C)NC(=O)c1ccc(N2CCC3(CC2)OCCO3)c([N+](=O)[O-])c1 (configuration not stated) was tested, and the activation was -0.07%. Work on COc1ccc(S(=O)(=O)NC(C)C(=O)Nc2cccc([N+](=O)[O-])c2)cc1 (configuration not stated) yielded an activation of -0.47%. CN(Cc1nc(-c2cnccn2)no1)Cc1n[nH]c2c1CCCCC2 was tested, and the activation was 0.69%. COc1ccc(N2C(=O)/C(=C\c3ccco3)N=C2SCC(N)=O)cc1Cl showed an activation of 0.09%. Work on CC1=C(C)CC2C(=O)N(c3cccc4ccccc34)C(=O)C2C1 (configuration not stated) yielded an activation of 0.86%. Work on Cc1ccc(F)cc1NC(=O)N1CCCN(c2ccc(C(F)(F)F)cn2)CC1 yielded an activation of 2.2%. Work on CC(/C=C/c1ccco1)=N/NC(=O)C1COc2ccccc2O1 (configuration not stated) yielded an activation of 1.2%. For COc1cc(NC(=O)c2ccccc2NS(=O)(=O)c2ccc(Cl)s2)cc(OC)c1, the activation was 12.1% (active). In the case of NS(=O)(=O)c1ccc(NC(=O)COC(=O)c2cc3ccccc3oc2=O)cc1, the activation is reported as 0.31%. In the case of O=C(CSc1nncn1-c1cccnc1)N1CCOCC1, the activation is reported as 0.63%. For Cc1cc(C)cc(C(=O)NCC(=O)OCC(=O)N2CCCCC2)c1, the activation was 0.67%. COc1ccc(NC(=O)Cn2c(=O)n(Cc3ccco3)c(=O)c3ccccc32)cc1 was tested, and the activation was 0.61%. COc1ccc(Cl)cc1N(CC(=O)N/N=C/c1ccc(OCC(N)=O)cc1)S(C)(=O)=O showed an activation of 0.86%. With Cc1cccn2c(=O)c(/C=C3\SC(=S)N(CC(C)C)C3=O)c(NCCCOC(C)C)nc12 the activation was 0.65%. Cc1nnc(C)c2c(C)n(N)c(C)c12 showed an activation of 0.94%. COc1cc(OC)cc(C(=O)N[C@H](C(=O)Nc2nc3ccccc3[nH]2)C(C)C)c1 was tested, and the activation was 0.87%. In the case of CCOc1ccc(Br)cc1S(=O)(=O)Nc1ccc(C(=O)OC(C)C(=O)N(C)c2ccccc2)cc1 (configuration not stated), the activation is reported as 0.82%. c1ccc2c(CSCc3nc4ccccc4[nH]3)cccc2c1 gave an activation of 0.61%. With CCCC(=O)Nc1cccc(NC(=S)NC(=O)C(C)Oc2ccc(Cl)cc2Cl)c1 (configuration not stated) the activation was 0.1%. Molecule COc1cc(OC)c(-n2c(C)cc(C=O)c2C)cc1Cl has an activation of -0.32%. Molecule O=C(CN1CCN(c2nc(-c3ccccc3)cs2)CC1)NCc1ccc2c(c1)OCO2 has an activation of 0.02%. For Nc1c(C(=O)c2cccs2)sc2nsc(SCCN3CCCCC3)c12, the activation was 23.1% (active). Work on CC(NC(=O)COC(=O)c1ccc2c(c1)OCO2)c1ccccc1 (configuration not stated) yielded an activation of -0.07%. With CCN1/C(=C\c2ccc3ccccc3[n+]2CC)Sc2cc(C)ccc21 the activation was 16.6% (active). Work on COc1ccc(F)cc1S(=O)(=O)N1CCCCC1 yielded an activation of 0.95%. With COc1ccc(C(=O)NC(=S)NNC(=O)c2c(-c3ccccc3)noc2C)cc1 the activation was 31.2% (active). Work on CCN(CC)c1ccc(C(=O)c2cnc(/N=C/N(C)C)s2)cc1 yielded an activation of -0.38%. In the case of CCC(C)(C)c1ccc(OCC(=O)N(C)C)c(C(C)(C)CC)c1, the activation is reported as 0.49%. In the case of CCn1c(CSc2nc(C)cc(C)n2)nnc1SCC(N)=O, the activation is reported as 0.87%. With CCOC(=O)C1=C(NC(=S)NC(=O)c2ccccc2)c2ccccc2CC1(C)C the activation was 43.3% (active). O=C(NCCc1c[nH]c2ccccc12)C(=O)NCC1CCCO1 (configuration not stated) was tested, and the activation was 0.08%. In the case of CC(=O)OC(C)C[N+](C)(C)C (configuration not stated), the activation is reported as 78.4% (active). Molecule O=C(COC(=O)c1c2c(nc3ccccc13)/C(=C\c1cccs1)CCC2)Nc1ccccc1Cl has an activation of 0.46%. CCCc1nnc(SCC(=O)N2C(C)CCCC2C)n1CC (configuration not stated) was tested, and the activation was 20.2% (active). Cc1ccc(OCC(=O)Nc2ccccc2Sc2ccc(Cl)cc2)c([N+](=O)[O-])n1 was tested, and the activation was 0.1%. COc1ccc(-c2noc(-c3ccc(C)cc3)n2)cc1 showed an activation of 1.08%. COC(=O)c1ccc(NC(=O)c2ccccc2NS(=O)(=O)c2ccccc2)cc1 was tested, and the activation was 11.1%. In the case of Nc1scc[n+]1Cc1cccc2cccnc12, the activation is reported as 0.56%. Molecule C=CCNC(=O)COC(=O)CNC(=O)c1cc(Cl)cc([N+](=O)[O-])c1 has an activation of 0.51%. Cc1cc(NC(=O)CCC(=O)N(CC(=O)NCC2CCCO2)c2ccccc2C)no1 (configuration not stated) showed an activation of -0.47%. COc1cc2nc(CN(C)Cc3ccc(F)cc3)[nH]c(=O)c2cc1OC showed an activation of 0.67%. With CC(C)CCC(C)NC(=O)c1ccc2nccnc2c1 (configuration not stated) the activation was -0.61%. CCOC(=O)N1CCN(C(=O)CN(c2ccc(C)c(C)c2)S(=O)(=O)c2ccccc2)CC1 was tested, and the activation was 0.07%. Cc1ccc(C2=N/C(=C\c3ccc(OS(=O)(=O)c4ccc(C)cc4)cc3)C(=O)O2)cc1 was tested, and the activation was 0.55%. In the case of Cc1nc(COc2cccc(Cl)c2)sc1C(=O)/C=C/N(C)C, the activation is reported as -0.16%. Work on O=C(CSc1nnc2ccc(-c3ccncc3)nn12)N1CCCCC1 yielded an activation of -0.71%. In the case of CCN(CC)S(=O)(=O)c1ccc(C)c(NC(=O)COc2ccc(Br)cc2Cl)c1, the activation is reported as 0.13%. In the case of COc1ccc(C(=O)N/N=c2\oc3ccccc3cc2C(N)=O)cc1, the activation is reported as 0.85%. COc1cc(OC)cc(/C(N)=N/O)c1 was tested, and the activation was 0.62%. O=C1/C(=C/c2cccs2)SC(=S)N1C1CCS(=O)(=O)C1 (configuration not stated) gave an activation of 0.54%. With CCn1c(SCC(=O)Nc2nccs2)nnc1-c1ccco1 the activation was 0.4%. For COc1ccc(Cl)cc1N(CC(=O)N1CCCCC1)S(C)(=O)=O, the activation was 56.7% (active). Work on COCCNC(=S)N1CCN(C)CC1 yielded an activation of 0.99%. Molecule O=C(NCc1cccnc1)C(=O)Nc1nc(-c2ccccc2)cs1 has an activation of 0.51%. Work on O=C(Nc1ccccc1N1CCOCC1)c1csc2c1CCCC2 yielded an activation of -1.45%.
